Measured values: article PMC11908206 (bioRxiv, 2025)

Columns and labels:
[1] = system: Apc^Q1405X small intestinal organoids; experiment: RNA-seq and GSEA of ApcQ1405X small intestinal organoids; type: cell-based, mouse; conditions: 250nM G007-LK or 500nM TDI-012804, 3 days; for transcriptional response (RNA-seq), Tnks1 KO: ApcQ1405X/Tnks1 KO organoids; for transcriptional response (RNA-seq), Tnks1 WT: ApcQ1405X/Tnks1 WT organoids
Procedure, shortened: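 Organoids plated at one six-well per condition in EN medium (basal Advanced DMEM/F12 with EGF 40 ng/ml and LDN 50 nM). Medium contained DMSO or test compound at 250 nM or 500 nM, then harvested for RNA isolation and sequencing.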

[2] = system: ApcQ1405X small intestinal organoids; experiment: Organoid viability; type: cell-based, mouse; conditions: 250nM
Procedure, shortened: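 Mouse ApcQ1405X small-intestinal organoids plated at high density in Matrigel, two wells per condition, in EN medium (EGF 40 ng/ml, LDN 50 nM) containing DMSO or 250 nM compound. Medium changed every 2 days. Every 4 days, alamarBlue added to one well and fluorescence read; the other well passaged 1:2 into the same condition. Run for 20 days; n = 3, mean with SEM.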

OVCAR4 cells = experiment: Colony forming assay, OVCAR4; type: cell-based, human
[3] = system: ApcQ1405X small intestinal organoids; experiment: Organoid viability; type: cell-based, mouse; conditions: all Tnks1 genotypes, 6 days
[4] = system: ApcQ1405X/KrasG12D/p53Q97X small intestinal organoids; experiment: Organoid viability; type: cell-based, mouse; conditions: six days
PARP1 = PARP1 (Homo sapiens, UniProt P09874); experiment: PARP1 inhibition; type: biochemical; conditions: Fig. S9
Sequence of PARP1 (P09874 whole entry, species assumed, the tested form may be a part): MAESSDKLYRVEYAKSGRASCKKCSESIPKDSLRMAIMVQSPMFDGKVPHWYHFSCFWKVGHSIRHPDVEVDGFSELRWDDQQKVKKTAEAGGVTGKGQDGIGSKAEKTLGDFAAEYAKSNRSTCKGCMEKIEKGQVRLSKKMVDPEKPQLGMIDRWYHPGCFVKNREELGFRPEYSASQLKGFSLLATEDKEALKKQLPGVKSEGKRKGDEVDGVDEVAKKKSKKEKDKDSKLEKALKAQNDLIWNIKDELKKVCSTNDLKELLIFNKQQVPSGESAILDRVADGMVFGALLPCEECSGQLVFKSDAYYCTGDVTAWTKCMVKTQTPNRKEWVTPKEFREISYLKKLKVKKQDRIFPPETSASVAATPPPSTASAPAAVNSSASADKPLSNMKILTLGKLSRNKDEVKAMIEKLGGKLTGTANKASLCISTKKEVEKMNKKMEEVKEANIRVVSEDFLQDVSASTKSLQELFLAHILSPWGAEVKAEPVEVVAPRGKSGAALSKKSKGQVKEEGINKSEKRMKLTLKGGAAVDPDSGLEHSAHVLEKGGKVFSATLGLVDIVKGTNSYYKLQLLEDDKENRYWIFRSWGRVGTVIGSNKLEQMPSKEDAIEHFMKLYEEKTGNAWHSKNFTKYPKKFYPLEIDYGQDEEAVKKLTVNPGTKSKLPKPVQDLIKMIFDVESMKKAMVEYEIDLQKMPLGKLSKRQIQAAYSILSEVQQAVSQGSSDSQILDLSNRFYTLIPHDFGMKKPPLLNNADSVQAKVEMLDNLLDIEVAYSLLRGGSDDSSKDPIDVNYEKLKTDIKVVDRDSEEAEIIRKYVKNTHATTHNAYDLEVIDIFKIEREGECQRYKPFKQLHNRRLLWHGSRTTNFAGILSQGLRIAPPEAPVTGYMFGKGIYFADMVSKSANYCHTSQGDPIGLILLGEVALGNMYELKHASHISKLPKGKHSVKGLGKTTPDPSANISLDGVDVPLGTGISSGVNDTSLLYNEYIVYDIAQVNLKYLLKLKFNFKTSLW

[5] = system: TNKS2^WT, TNKS2^L1136Y and TNKS1 SAM-PARP domains; experiment: In vitro PARylation assay with purified SAM-PARP domains; type: biochemical
[6] = system: ApcQ1405X/KrasG13D/p53Q97X small intestinal organoids; experiment: Organoid viability; type: cell-based, mouse; conditions: six days
[7] = system: AXIN1 in TNKS1^KO DLD1 cells; type: cell-based; conditions: 24h
AXIN1 in H23 cells = experiment: Western blot of AXIN1 in H23 cells; type: cell-based, human; conditions: 8p diploid H23, 250nM, 24h
Procedure, shortened: (§1)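 Cells grown in RPMI-1640 with 10% FBS; 700,000 per well seeded and allowed to adhere 24h. Exposed to 250 nM compound for 24h, then lysed in RIPA buffer on ice for 20 min and cleared at 15,000 rpm for 10 min. 20 µg protein per lane probed for AXIN1; band intensity quantified.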

[8] = system: TOPFlash reporter in DLD1 cells; experiment: TOPFlash WNT transcriptional reporter in TNKS1 isogenic DLD1 cells; type: cell-based; conditions: Homo sapiens, DLD-1, read-out: TOP-Flash reporter EC50
H23 cells = experiment: Colony forming assay, H23; type: cell-based, human
PARP3 = biological target: T1, PARP3 (Homo sapiens, UniProt Q9Y6F1); experiment: PARP3 inhibition; type: biochemical; conditions: Fig. S9
T1 sequence (Q9Y6F1 1-533): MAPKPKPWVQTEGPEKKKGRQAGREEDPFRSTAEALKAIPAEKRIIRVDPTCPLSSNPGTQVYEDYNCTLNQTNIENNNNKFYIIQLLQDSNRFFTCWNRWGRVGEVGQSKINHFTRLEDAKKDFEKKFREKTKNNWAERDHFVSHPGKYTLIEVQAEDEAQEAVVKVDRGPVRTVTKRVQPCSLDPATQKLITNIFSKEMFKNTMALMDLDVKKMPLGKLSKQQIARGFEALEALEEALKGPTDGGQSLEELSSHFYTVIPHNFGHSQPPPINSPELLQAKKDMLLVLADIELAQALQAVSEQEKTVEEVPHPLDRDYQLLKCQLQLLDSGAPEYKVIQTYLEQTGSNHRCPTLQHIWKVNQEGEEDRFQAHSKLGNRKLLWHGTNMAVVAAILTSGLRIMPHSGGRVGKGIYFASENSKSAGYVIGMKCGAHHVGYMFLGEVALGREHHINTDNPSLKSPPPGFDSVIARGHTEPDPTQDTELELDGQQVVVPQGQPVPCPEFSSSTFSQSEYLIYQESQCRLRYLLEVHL

AXIN1 in SW403 cells = experiment: Western blot of AXIN1 in SW403 cells; type: cell-based, human; conditions: SW403 (8p heterozygous), 250nM, 24h
Procedure, shortened: as §1

PARP2 = PARP2 (Homo sapiens, UniProt Q9UGN5); experiment: PARP2 inhibition; type: biochemical; conditions: Fig. S9
Sequence of PARP2 (Q9UGN5 whole entry, species assumed): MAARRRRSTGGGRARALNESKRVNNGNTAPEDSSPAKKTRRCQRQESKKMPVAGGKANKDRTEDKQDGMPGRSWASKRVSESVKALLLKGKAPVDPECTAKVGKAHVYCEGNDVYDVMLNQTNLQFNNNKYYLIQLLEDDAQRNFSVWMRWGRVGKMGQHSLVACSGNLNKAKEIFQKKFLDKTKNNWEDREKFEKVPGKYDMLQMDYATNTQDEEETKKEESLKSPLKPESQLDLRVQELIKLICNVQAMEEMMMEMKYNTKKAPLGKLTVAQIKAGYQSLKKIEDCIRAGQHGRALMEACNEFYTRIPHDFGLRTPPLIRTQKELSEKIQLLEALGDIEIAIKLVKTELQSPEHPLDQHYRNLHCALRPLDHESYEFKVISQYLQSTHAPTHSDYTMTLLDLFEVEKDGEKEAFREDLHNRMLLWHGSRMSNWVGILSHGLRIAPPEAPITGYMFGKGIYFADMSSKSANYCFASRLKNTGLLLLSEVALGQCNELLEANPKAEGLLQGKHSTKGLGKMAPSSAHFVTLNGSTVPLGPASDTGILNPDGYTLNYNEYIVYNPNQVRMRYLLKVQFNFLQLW

AXIN1 in DLD1 cells = experiment: Western blot of endogenous AXIN1 in TNKS1 isogenic DLD1 cells; type: cell-based; conditions: 500nM or 250nM, 24h
Procedure, shortened: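 DLD1 TNKS1-edited clones made by Cas9 and TNKS1 sgRNA transduction with drug selection, then single-cell cloning by limiting dilution. For blotting, 700,000 cells/well were allowed to adhere 24h and treated with compound for 24h. Lysis in RIPA buffer on ice for 20 min; 20 µg protein per sample blotted for AXIN1; band intensity quantified.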

## CS(=O)(=O)c1ccc(-c2nnc(/C=C/c3nnc(-c4ccc(C#N)cc4)o3)n2-c2ccccc2Cl)nc1 [G007-LK, reference compound]
[1]
  transcriptional response (RNA-seq), Tnks1 KO: broad transcriptional changes
  transcriptional response (RNA-seq), Tnks1 WT: broad transcriptional changes
[2]; ApcQ1405X organoids
  organoid growth over 20 days: robust suppression of organoid growth
OVCAR4 cells; OVCAR4, 250nM, with or without Palbociclib
  colony formation, OVCAR4: sensitive
[3]
  organoid proliferation (organoid area and AlamarBlue): robust suppression of proliferation across all Tnks1 genotypes

## COc1cc(-c2ccccc2)ncc1C(=O)Nc1ccc2c(=O)[nH]c(-c3ccc(C(C)(C)O)cc3)nc2c1 [TDI-012804, COC1=C(C=NC(=C1)C1=CC=CC=C1)C(=O)NC1=CC=C2C(=O)NC(=NC2=C1)C1=CC=C(C=C1)C(C)(C)O]
[4]
  toxicity to Tnks1 KO compared to Tnks1 WT AKP-G12D organoids: selectively toxic
PARP1
  inhibition of PARP1: no inhibition
[5]
  effect of L1136Y mutation on potency against TNKS2: significantly reduced the potency
[6]
  toxicity to Tnks1 KO compared to Tnks1 WT AKP-G13D organoids: selectively toxic
[7]; TNKS1 KO DLD1, 250nM
  AXIN1 protein (western blot), TNKS1 KO: increased AXIN1 protein
[7]; TNKS1 KO DLD1 expressing TNKS2 WT cDNA, 250nM
  AXIN1 protein (western blot), TNKS1 KO/TNKS2 WT: increased AXIN1 protein
AXIN1 in H23 cells
  AXIN1 protein (western blot), H23: did not induce AXIN1 stabilization
[1]
  transcriptional response (RNA-seq), Tnks1 KO: near-identical overall transcriptional response to G007-LK treated cultures
  transcriptional response (RNA-seq), Tnks1 WT: no significant gene expression changes
[8]
  EC50: < 100 nM
[2]; ApcQ1405X Tnks1 HET organoids
  organoid proliferation over 20 days, Tnks1 HET: significant reduction in proliferation
[2]; ApcQ1405X Tnks1 KO organoids
  organoid proliferation over 20 days, Tnks1 KO: significant reduction in proliferation
H23 cells; 8p diploid H23, 250nM
  colony formation, H23: nor suppress colony formation
H23 cells; H23 shTNKS1, 250nM, further enhanced with Palbociclib
  colony formation, H23 with suppression of TNKS1: significant sensitization
PARP3
  inhibition of PARP3: no inhibition
OVCAR4 cells; OVCAR4 shTNKS1, 250nM
  colony formation, OVCAR4 TNKS1-depleted: significantly reduced
AXIN1 in SW403 cells
  AXIN1 protein (western blot), SW403: induced AXIN1 stabilization to similar levels as the pan-TNKS inhibitor G007-LK
PARP2
  inhibition of PARP2: no inhibition
AXIN1 in DLD1 cells; DLD1 TNKS1 HET
  endogenous AXIN1 protein (western blot), TNKS1 HET: marked stabilization
AXIN1 in DLD1 cells; DLD1 TNKS1 KO
  endogenous AXIN1 protein (western blot), TNKS1 KO: marked stabilization
AXIN1 in DLD1 cells; DLD1 TNKS1 diploid controls
  endogenous AXIN1 protein (western blot), TNKS1 diploid: minimal increase
